# Assay results from PubChem BioAssay AID504338 (NMMLSC, 2011).
# Values joined by “and” are separate entries in the source; they are usually repeats but may differ in a detail not shown here. Identical values can stand only once. Active and inactive are the calls of the source.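 The calls were made as follows: active = GFP response vs DMSO above 150% with enough events counted; inconclusive = fewer than 70 events counted for a yeast strain; inactive = the rest.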
# Assay: yeast TOR reporter LAP4-GFP retest – cell-based, third cherry pick, flow cytometry, confirmation (AID 504338);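 also: ratio to plate DMSO wells so 100% equals DMSO level rather than 0%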
# Details: S. cerevisiae LAP4-GFP strain, 3 h, at 10 µM, stronger effect = higher value
# Method in brief: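 material = yeast LAP4-GFP strain | medium = synthetic complete growth medium for yeast | doses = 10 µM, one concentration | schedule = compound exposure for 3 h at 30 °C | signal = flow cytometric GFP fluorescence | read-out basis = percent of mean DMSO-control median fluorescence | control set = rapamycin 400 ng/mL as positive control, DMSO wells as reference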
row,SMILES,GFP response vs DMSO
1,OCCN1CCN(c2ncnc3ccc(Br)cc23)CC1,104% (inactive)
2,CC(=O)NC(C)c1cc(Cl)c2cccnc2c1O (centres undefined),101% (inactive)
3,Nc1nc(NCCOCCO)nc(Nc2cccc(F)c2)c1[N+](=O)[O-],104% (inactive)
4,COc1ccccc1-c1cc(C(F)(F)F)nc(S(=O)(=O)CCCC(=O)NC(C)C)n1,101% (inactive) and 104% (inactive)
5,COC1=C/C(=C/c2c(N)n3cc(C)sc3nc2=O)C=CC1=O,110% (inactive)
6,Cc1cccc(C)c1Nc1ncnc(N)c1[N+](=O)[O-],101% (inactive)
7,COCCCNc1nc(N)c([N+](=O)[O-])c(Nc2ccccc2OC)n1,106% (inactive)
8,O=C(O)CCCCCNc1ncnc2ccc(Br)cc12,104% (inactive)
9,C=CCNc1ncnc2ccccc12,103% (inactive)
10,O=C(Nc1cccc(Cl)c1)ON=C1c2ccccc2-c2ccccc21,107% (inactive)
11,Cc1cccc(Nc2cc(=O)[nH]c(=O)[nH]2)c1C,101% (inactive)
12,COC(=O)c1cc(=O)c2cccc(OC)c2[nH]1,101% (inactive)
13,Cc1cccc(N/C=C/C(=O)c2ccc(Cl)cc2)c1,110% (inactive)
14,COc1cccc(N/C=C/C(=O)c2ccc(Cl)cc2)c1,111% (inactive)
15,Cn1c(NCCO)nc2c(c1=O)C1(CCCCC1)Cc1ccccc1-2,104% (inactive)
16,CNc1cccc2c1C(=O)c1ccccc1C2=O,107% (inactive)
17,COCCCNc1nc(N)c([N+](=O)[O-])c(Nc2cc(OC)ccc2OC)n1,103% (inactive)
18,COc1ccccc1-c1cc(C(F)(F)F)nc(S(C)(=O)=O)n1,128% (inactive)
19,O=C(Nc1ccccc1Cl)ON=C1c2ccccc2-c2ccccc21,108% (inactive)
20,Oc1ccc(Cl)c2cccnc12,110% (inactive)

row,SMILES,GFP response vs DMSO
1,COc1cccc(OCc2cc(C(=O)N3CCN(C)C(c4ccccc4)C3)no2)c1 (centres undefined),106% (inactive)
2,C/C(=C\C(=O)c1ccc(Cl)cc1)Nc1ccc(Br)cc1,101% (inactive)
3,CCc1sc(C(=O)Nc2nc(-c3ccccn3)cs2)cc1C,189% (active)
4,OCc1ccnc2c(O)cccc12,101% (inactive)
5,OCc1ccc(O)c2ncccc12,101% (inactive)
6,COCC(C)NC(=O)CCS(=O)(=O)c1nc(-c2ccc(OC)cc2)cc(C(F)(F)F)n1 (centres undefined),104% (inactive)
7,Nc1[nH]c(=O)nc(Nc2ccccc2)c1N=O,104% (inactive)
8,Cc1ccc(Nc2nc(N)[nH]c(=O)c2N=O)cc1,104% (inactive)
9,COc1ccccc1Nc1nc(NCCC(C)C)nc(N)c1[N+](=O)[O-],100% (inactive)
10,C=CCNc1nc(N)c([N+](=O)[O-])c(Nc2cccc(Cl)c2)n1,104% (inactive)
11,FC(F)Oc1cccc2cccnc12,101% (inactive)
12,Oc1ccc(F)c2cccnc12,106% (inactive)
13,O=C(N/N=C/c1ccccc1)c1cccc2ccccc12,103% (inactive)
14,Cc1ccc(NN2C(=O)C=C(c3ccccc3)C2=O)cc1,138% (inactive)
15,Cc1ccc(C(=O)/C=C/Nc2cccc(O)c2)cc1,117% (inactive)
16,COc1cccc(NC(=O)CC(C)=O)c1,101% (inactive)
17,CCCOCc1ccc(O)c2ncccc12,104% (inactive)
18,COc1ccccc1-c1cc(C(F)(F)F)nc(S(=O)(=O)CCCC(=O)O)n1,112% (inactive)
19,CN(C)CCCNc1cc(O)c2ncccc2c1,110% (inactive)
